Measured values from ChEMBL document CHEMBL3271959, “Comparative stereochemistry in the aziridine ring openings of N-methylmitomycin A and 7-methoxy-1,2-(N-methylaziridino)mitosene” (J Med Chem, 1977).
Calls of active or inactive are those of the source. No cut-off for these calls is given here.

How the values were obtained:
[1] = tested on: Enterobacteria phage lambda; test: Induction of lambda phage lytic activity in Escherichia coli W1709(lambda) assessed as ratio of plaques in treated culture to control at 0.05 ug/ml preincubated for 90 mins followed by heart infusion broth and glucose addition measured after 120 mins; assay type: functional
[2] = tested on: Enterobacteria phage lambda; test: Induction of lambda phage lytic activity in Escherichia coli W1709(lambda) assessed as ratio of plaques in treated culture to control at 0.8 ug/ml preincubated for 90 mins followed by heart infusion broth and glucose addition measured after 120 mins; assay type: functional
[3] = tested on: Enterobacteria phage lambda; test: Induction of lambda phage lytic activity in Escherichia coli W1709(lambda) assessed as ratio of plaques in treated culture to control at 0.003 ug/ml preincubated for 90 mins followed by heart infusion broth and glucose addition measured after 120 mins; assay type: functional
[4] = tested on: Enterobacteria phage lambda; test: Induction of lambda phage lytic activity in Escherichia coli W1709(lambda) assessed as ratio of plaques in treated culture to control at 0.0125 ug/ml preincubated for 90 mins followed by heart infusion broth and glucose addition measured after 120 mins; assay type: functional
[5] = tested on: Enterobacteria phage lambda; test: Induction of lambda phage lytic activity in Escherichia coli W1709(lambda) assessed as ratio of plaques in treated culture to control at 3.1 ug/ml preincubated for 90 mins followed by heart infusion broth and glucose addition measured after 120 mins; assay type: functional
Escherichia coli [6] = test: Toxicity in Escherichia coli W1709(lambda) at 3.1 ug/ml; assay type: organism-based; conditions: in vivo
[7] = tested on: Enterobacteria phage lambda; test: Induction of lambda phage lytic activity in Escherichia coli W1709(lambda) assessed as ratio of plaques in treated culture to control at 0.2 ug/ml preincubated for 90 mins followed by heart infusion broth and glucose addition measured after 120 mins; assay type: functional
P388 [8] = test: Antitumor activity against mouse P388 cells allografted in CDF1 mouse assessed as mouse survival at 0.1 mg/kg/day administered qd on day 1 and 5 measured on day 5; assay type: functional, organism-based
Outline: (§1)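 Male CDF1 mice were implanted intraperitoneally with 10^6 P388 ascites cells. Treatment was given once daily on days 1 and 5 only. Groups were six mice each. Median survival time was taken for each group.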

P388 [9] = test: Antitumor activity against mouse P388 cells allografted in CDF1 mouse assessed as mouse survival at 1.6 mg/kg/day administered qd on day 1 and 5 measured on day 5; assay type: functional, organism-based; outline: as §1
P388 [10] = test: Antitumor activity against mouse P388 cells allografted in CDF1 mouse assessed as mouse survival at 0.8 mg/kg/day administered qd on day 1 and 5 measured on day 30; assay type: functional, organism-based; outline: as §1
Mus musculus [11] = test: Toxicity in CDF1 mouse allografted with mouse P388 cells assessed as change in weight at 0.1 mg/kg/day administered qd on day 1 and 5 (reference value: 3.4 g); assay type: organism-based; conditions: in vivo; outline: as §1
P388 [12] = test: Antitumor activity against mouse P388 cells allografted in CDF1 mouse assessed as effect on median survival time at 3.2 mg/kg/day administered qd on day 1 and 5 relative to control; assay type: functional; outline: as §1
P388 [13] = test: Antitumor activity against mouse P388 cells allografted in CDF1 mouse assessed as mouse survival at 0.8 mg/kg/day administered qd on day 1 and 5 measured on day 5; assay type: functional, organism-based; outline: as §1
P388 [14] = test: Antitumor activity against mouse P388 cells allografted in CDF1 mouse assessed as mouse survival at 0.2 mg/kg/day administered qd on day 1 and 5 measured on day 30; assay type: functional, organism-based; outline: as §1
Mus musculus [15] = test: Toxicity in CDF1 mouse allografted with mouse P388 cells assessed as change in weight at 0.8 mg/kg/day administered qd on day 1 and 5 (reference value: 3.4 g); assay type: organism-based; conditions: in vivo; outline: as §1
P388 [16] = test: Antitumor activity against mouse P388 cells allografted in CDF1 mouse assessed as effect on median survival time at 0.2 mg/kg/day administered qd on day 1 and 5 relative to control; assay type: functional; outline: as §1
P388 [17] = test: Antitumor activity against mouse P388 cells allografted in CDF1 mouse assessed as mouse survival at 0.4 mg/kg/day administered qd on day 1 and 5 measured on day 30; assay type: functional, organism-based; outline: as §1
P388 [18] = test: Antitumor activity against mouse P388 cells allografted in CDF1 mouse assessed as mouse survival at 0.2 mg/kg/day administered qd on day 1 and 5 measured on day 5; assay type: functional, organism-based; outline: as §1
Escherichia coli [19] = test: Toxicity in Escherichia coli W1709(lambda) at 0.05 ug/ml; assay type: organism-based; conditions: in vivo
P388 [20] = test: Antitumor activity against mouse P388 cells allografted in CDF1 mouse assessed as mouse survival at 1.6 mg/kg/day administered qd on day 1 and 5 measured on day 30; assay type: functional, organism-based; outline: as §1
P388 [21] = test: Antitumor activity against mouse P388 cells allografted in CDF1 mouse assessed as effect on median survival time at 0.8 mg/kg/day administered qd on day 1 and 5 relative to control; assay type: functional; outline: as §1
P388 [22] = test: Antitumor activity against mouse P388 cells allografted in CDF1 mouse assessed as effect on median survival time at 0.4 mg/kg/day administered qd on day 1 and 5 relative to control; assay type: functional; outline: as §1
Mus musculus [23] = test: Toxicity in CDF1 mouse allografted with mouse P388 cells assessed as change in weight at 0.4 mg/kg/day administered qd on day 1 and 5 (reference value: 3.4 g); assay type: organism-based; conditions: in vivo; outline: as §1
Mus musculus [24] = test: Toxicity in CDF1 mouse allografted with mouse P388 cells assessed as change in weight at 3.2 mg/kg/day administered qd on day 1 and 5 (reference value: 3.4 g); assay type: organism-based; conditions: in vivo; outline: as §1
P388 [25] = test: Antitumor activity against mouse P388 cells allografted in CDF1 mouse assessed as effect on median survival time at 1.6 mg/kg/day administered qd on day 1 and 5 relative to control; assay type: functional; outline: as §1
P388 [26] = test: Antitumor activity against mouse P388 cells allografted in CDF1 mouse assessed as mouse survival at 3.2 mg/kg/day administered qd on day 1 and 5 measured on day 30; assay type: functional, organism-based; outline: as §1
P388 [27] = test: Antitumor activity against mouse P388 cells allografted in CDF1 mouse assessed as mouse survival at 0.4 mg/kg/day administered qd on day 1 and 5 measured on day 5; assay type: functional, organism-based; outline: as §1
Escherichia coli [28] = test: Toxicity in Escherichia coli W1709(lambda) at 0.0125 ug/ml; assay type: organism-based; conditions: in vivo
P388 [29] = test: Antitumor activity against mouse P388 cells allografted in CDF1 mouse assessed as mouse survival at 3.2 mg/kg/day administered qd on day 1 and 5 measured on day 5; assay type: functional, organism-based; outline: as §1
P388 [30] = test: Antitumor activity against mouse P388 cells allografted in CDF1 mouse assessed as effect on median survival time at 0.1 mg/kg/day administered qd on day 1 and 5 relative to control; assay type: functional; outline: as §1
P388 [31] = test: Antitumor activity against mouse P388 cells allografted in CDF1 mouse assessed as mouse survival at 0.1 mg/kg/day administered qd on day 1 and 5 measured on day 30; assay type: functional, organism-based; outline: as §1
Mus musculus [32] = test: Toxicity in CDF1 mouse allografted with mouse P388 cells assessed as change in weight at 1.6 mg/kg/day administered qd on day 1 and 5 (reference value: 3.4 g); assay type: organism-based; conditions: in vivo; outline: as §1
Mus musculus [33] = test: Toxicity in CDF1 mouse allografted with mouse P388 cells assessed as change in weight at 0.2 mg/kg/day administered qd on day 1 and 5 (reference value: 3.4 g); assay type: organism-based; conditions: in vivo; outline: as §1
Escherichia coli [34] = test: Toxicity in Escherichia coli W1709(lambda) at 0.2 ug/ml; assay type: organism-based; conditions: in vivo
Outline: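 Screened for induction of lytic activity by lambda-bacteriophage lysogenic in Escherichia coli, at 3.1, 0.8, 0.2, 0.05, 0.0125 and 0.003 ug/mL. The read-out was the ratio of plaques induced by the test compound to plaques in an untreated control. Wells where the compound was toxic to the culture were scored "T" instead of a ratio.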

P388 [35] = test: Antitumor activity against mouse P388 cells allografted in CDF1 mouse assessed as mouse survival at 6.4 mg/kg/day administered qd on day 1 and 5 measured on day 5; assay type: functional, organism-based; outline: as §1
Escherichia coli [36] = test: Toxicity in Escherichia coli W1709(lambda) at 0.8 ug/ml; assay type: organism-based; conditions: in vivo
P388 [37] = test: Antitumor activity against mouse P388 cells allografted in CDF1 mouse assessed as mouse survival at 6.4 mg/kg/day administered qd on day 1 and 5 measured on day 30; assay type: functional, organism-based; outline: as §1
Mus musculus [38] = test: Toxicity in CDF1 mouse allografted with mouse P388 cells assessed as change in weight at 6.4 mg/kg/day administered qd on day 1 and 5 (reference value: 3.4 g); assay type: organism-based; conditions: in vivo; outline: as §1
P388 [39] = test: Antitumor activity against mouse P388 cells allografted in CDF1 mouse assessed as effect on median survival time at 6.4 mg/kg/day administered qd on day 1 and 5 relative to control; assay type: functional; outline: as §1

| SMILES | T/C [1] | T/C [2] | T/C [3] | T/C [4] | T/C [5] | Activity (P388 [9]) | T/C (P388 [12]) | Activity (P388 [13]) | Activity (P388 [14]) | Activity (Mus musculus [15]) | T/C (P388 [16]) | Activity (P388 [17]) | Activity (P388 [18]) | Activity (P388 [20]) | T/C (P388 [21]) | T/C (P388 [22]) | Activity (Mus musculus [23]) | Activity (Mus musculus [24]) | T/C (P388 [25]) | Activity (P388 [27]) | further results |
| --- | --- | --- | --- | --- | --- | --- | --- | --- | --- | --- | --- | --- | --- | --- | --- | --- | --- | --- | --- | --- | --- |
| COC1=C(C)C(=O)c2c(c(COC(N)=O)c3n2C[C@H]2[C@@H]3N2C)C1=O (some centres not stated) | 3.4 | 38.8 | 0.8 | 3 | 35.4 |  |  |  |  |  |  |  |  |  |  |  |  |  |  |  | Activity (Escherichia coli [6]): Toxic |
| COC1=C(C)C(=O)c2c(c(COC(N)=O)c3n2CCC3O)C1=O (racemic) |  | 2.9 |  |  | 6.9 |  |  |  |  |  |  |  |  |  |  |  |  |  |  |  |  |
| CN[C@@H]1Cn2c3c(c(COC(N)=O)c2[C@@H]1O)C(=O)C(OC)=C(C)C3=O (relative stereo) |  | 4.4 |  |  | 22.4 |  |  |  |  |  |  |  |  |  |  |  |  |  |  |  | T/C [7]: 2; Activity (Escherichia coli [6]): Toxic |
| CN[C@@H]1Cn2c3c(c(COC(N)=O)c2[C@H]1O)C(=O)C(OC)=C(C)C3=O (relative stereo) |  | 2.4 |  |  | 7 |  |  |  |  |  |  |  |  |  |  |  |  |  |  |  |  |
| COC1=C(C)C(=O)C2=C(C1=O)[C@@H](COC(N)=O)[C@@]1(OC)[C@H]3N[C@H]3CN21 [MITOMYCIN A] |  |  | 7.4 | 31.1 |  | Active | 180% | Active | inactive | -2.6 g | 130% | inactive | Active | inactive | 155% | 140% | -0.4 g | -2.1 g | 165% | Active | Activity (P388 [8]): Active; Activity (P388 [10]): inactive; Activity (Mus musculus [11]): 0.3 g; Activity (Escherichia coli [19]): Toxic; Activity (P388 [26]): inactive; Activity (Escherichia coli [28]): Toxic; Activity (P388 [29]): Active; T/C (P388 [30]): 120%; Activity (P388 [31]): inactive; Activity (Mus musculus [32]): -3.1 g; Activity (Mus musculus [33]): 0.1 g |
| CO[C@@]12[C@H](COC(N)=O)C3=C(C(=O)C(C)=C(N)C3=O)N1C[C@@H]1N[C@@H]12 [MITOMYCIN] | 17.6 |  | 2.7 | 6.6 |  | Active | 270% | Active | inactive | -0.8 g | 125% | inactive | Active | inactive | 175% | 130% | 0 g | -2.3 g | 175% | Active | Activity (P388 [8]): Active; Activity (Mus musculus [11]): 0 g; Activity (Escherichia coli [34]): Toxic; Activity (Escherichia coli [19]): Toxic; Activity (P388 [29]): Active; T/C (P388 [30]): 120%; Activity (P388 [31]): inactive; Activity (Mus musculus [32]): 0.1 g; Activity (Mus musculus [33]): 0.3 g |
| COC1=C(C)C(=O)C2=C(C1=O)[C@@H](COC(N)=O)[C@@]1(OC)[C@@H]3[C@H](CN21)N3C (some centres not stated) [N-METHYL-MITOMYCIN A] | 8.2 |  | 1.8 | 3.7 |  | Active | 180% | Active | inactive | -0.3 g | 115% | inactive | Active | inactive | 145% | 130% | 0.9 g | -3.1 g | 145% | Active | Activity (P388 [35]): Active; Activity (P388 [10]): inactive; Activity (Escherichia coli [36]): Toxic; T/C [7]: 21.2; Activity (P388 [37]): inactive; Activity (Mus musculus [38]): -2.4 g; Activity (P388 [29]): Active; T/C (P388 [39]): 165%; Activity (Mus musculus [32]): -1.6 g; Activity (Mus musculus [33]): 0.3 g |
